Test results as given in ChEMBL document CHEMBL6134796, “Development and Evaluation of Indole-Based Phospholipase D Inhibitors for Lung Cancer Immunotherapy” (J Med Chem, 2025).
Activity calls are given as the source filed them. The calls are words filed in the database; no cut-off is given here.

Experiments:
[1] = biological target: T1, Phospholipase D1 (Mus musculus) (UniProt Q9Z280); experiment: In vivo inhibition of PLD1 in male C57BL/6 mouse allografted with mouse Lewis lung carcinoma cell line assessed as reduction in PD-L1 expression at 10 mg/kg, po by immunofluorescence analysis; assay type: functional, organism-based
T1 sequence (whole entry): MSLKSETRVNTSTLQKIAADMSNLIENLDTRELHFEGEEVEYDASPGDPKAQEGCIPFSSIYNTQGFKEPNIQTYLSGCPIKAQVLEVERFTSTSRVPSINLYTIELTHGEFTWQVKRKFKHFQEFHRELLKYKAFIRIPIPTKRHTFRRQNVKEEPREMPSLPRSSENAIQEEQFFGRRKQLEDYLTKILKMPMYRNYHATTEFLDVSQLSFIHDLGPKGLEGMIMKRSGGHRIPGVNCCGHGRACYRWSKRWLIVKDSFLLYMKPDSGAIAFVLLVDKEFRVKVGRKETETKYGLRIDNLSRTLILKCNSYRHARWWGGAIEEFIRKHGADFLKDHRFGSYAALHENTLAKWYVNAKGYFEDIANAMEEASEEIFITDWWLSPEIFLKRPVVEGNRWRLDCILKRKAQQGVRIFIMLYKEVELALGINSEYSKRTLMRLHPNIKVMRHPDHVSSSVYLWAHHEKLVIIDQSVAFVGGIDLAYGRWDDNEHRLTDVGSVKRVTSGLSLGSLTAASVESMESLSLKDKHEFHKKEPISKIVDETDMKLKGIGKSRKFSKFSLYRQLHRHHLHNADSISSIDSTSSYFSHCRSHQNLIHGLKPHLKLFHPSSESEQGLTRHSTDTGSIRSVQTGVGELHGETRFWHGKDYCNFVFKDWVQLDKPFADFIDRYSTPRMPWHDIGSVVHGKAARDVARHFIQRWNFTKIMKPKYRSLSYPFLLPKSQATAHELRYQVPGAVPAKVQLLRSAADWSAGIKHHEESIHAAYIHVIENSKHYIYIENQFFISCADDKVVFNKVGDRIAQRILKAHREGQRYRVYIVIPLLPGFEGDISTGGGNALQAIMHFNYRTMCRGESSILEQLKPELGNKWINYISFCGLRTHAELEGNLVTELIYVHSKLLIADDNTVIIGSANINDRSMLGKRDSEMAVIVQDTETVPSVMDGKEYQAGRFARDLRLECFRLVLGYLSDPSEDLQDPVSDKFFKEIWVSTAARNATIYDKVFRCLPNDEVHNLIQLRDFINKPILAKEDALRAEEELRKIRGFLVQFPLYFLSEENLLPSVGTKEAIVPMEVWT

[2] = Inhibition of PLD in human A549 cells measured after 1 hr by amplex red phospholipase D assay; assay type: cell-based
[3] = test system: Calu-6; experiment: Cytotoxicity against human Calu-6 cells assessed as inhibition of cell growth incubated for 48 hrs by WST-1 assay; assay type: functional, cell-based; conditions: Calu-6, 48 h
[4] = test system: Lewis lung carcinoma cell line; experiment: Antitumor activity against mouse Lewis lung carcinoma cell line allografted in male C57BL/6 mouse model assessed as recovery of spleen size at 10 mg/kg, po measured every other day for 3 weeks; assay type: functional, organism-based
How it was run: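 Syngeneic model: 6-week-old male C57BL/6 mice given 3 × 10^5 LLC cells in 50 μL PBS subcutaneously in the flank. At day 7, mice were randomized to vehicle PO daily or 10 mg/kg PO every other day for 3 weeks. Caliper volume was taken every 2 days as ([…])/2, with tumor weight at end. Spleen size and weight were recorded. Ki67 and cleaved caspase-3 were scored by IHC (DAB, hematoxylin).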

[5] = test system: A549; experiment: Synergistic antiproliferative activity against human A549 cells assessed as reduction in cell proliferation measured up to 48 hrs in presence of gemcitabine by IncuCyte real-time imaging
[6] = test system: Mus musculus; experiment: In vivo inhibition of KRAS activation in male C57BL/6 mouse allografted with mouse Lewis lung carcinoma cell line assessed as decrease in Akt phosphorylation at 10 mg/kg, po; assay type: functional, organism-based
[7] = test system: A549; experiment: Cytotoxicity against human A549 cells assessed as inhibition of cell growth incubated for 48 hrs by WST-1 assay; assay type: functional, cell-based; conditions: A549, 48 h
[8] = biological target: T2, Phospholipase D1 (Homo sapiens) (UniProt Q13393); experiment: Binding affinity to PLD1 in human A549 cells assessed as protection against pronase E-mediated proteolysis at 2 to 20 uM incubated for 1 hr by DARTS assay; assay type: cell-based; conditions: dose 2-20 µM
T2 sequence (whole entry): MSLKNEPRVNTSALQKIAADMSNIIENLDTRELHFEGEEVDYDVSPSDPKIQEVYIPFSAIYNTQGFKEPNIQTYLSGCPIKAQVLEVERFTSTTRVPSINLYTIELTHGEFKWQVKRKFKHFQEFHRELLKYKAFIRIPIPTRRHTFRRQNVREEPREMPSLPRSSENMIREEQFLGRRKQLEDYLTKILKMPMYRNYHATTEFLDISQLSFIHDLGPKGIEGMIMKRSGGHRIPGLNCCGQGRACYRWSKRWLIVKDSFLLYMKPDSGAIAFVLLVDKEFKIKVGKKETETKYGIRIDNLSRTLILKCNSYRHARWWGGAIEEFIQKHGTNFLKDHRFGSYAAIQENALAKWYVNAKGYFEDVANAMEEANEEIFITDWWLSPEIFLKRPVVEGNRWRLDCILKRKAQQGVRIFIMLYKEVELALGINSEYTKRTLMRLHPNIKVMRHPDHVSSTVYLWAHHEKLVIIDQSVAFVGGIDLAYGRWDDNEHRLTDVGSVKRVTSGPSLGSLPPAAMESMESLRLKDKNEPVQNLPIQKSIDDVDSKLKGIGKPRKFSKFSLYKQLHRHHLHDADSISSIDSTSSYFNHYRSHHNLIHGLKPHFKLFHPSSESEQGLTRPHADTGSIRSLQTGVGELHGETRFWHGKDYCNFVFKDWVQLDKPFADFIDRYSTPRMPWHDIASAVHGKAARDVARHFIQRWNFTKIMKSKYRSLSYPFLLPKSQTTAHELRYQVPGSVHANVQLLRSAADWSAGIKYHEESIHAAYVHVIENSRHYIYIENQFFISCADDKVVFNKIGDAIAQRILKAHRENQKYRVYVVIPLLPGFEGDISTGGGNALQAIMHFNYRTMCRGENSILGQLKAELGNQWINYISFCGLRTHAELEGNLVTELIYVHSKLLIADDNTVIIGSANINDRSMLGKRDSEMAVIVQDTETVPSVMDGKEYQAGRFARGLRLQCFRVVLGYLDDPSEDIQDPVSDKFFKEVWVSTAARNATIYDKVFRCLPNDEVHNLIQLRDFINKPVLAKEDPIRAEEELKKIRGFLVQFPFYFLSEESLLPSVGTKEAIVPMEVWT
How it was run: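 A549 lysates made in buffer with protease and phosphatase inhibitors. Lysates were incubated with compound for 1 h at room temperature, then digested with Pronase for 10 min at RT. Digestion was quenched in SDS loading buffer by boiling 5 min. PLD1 and β-tubulin were detected by immunoblot.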

[9] = test system: Mus musculus; experiment: In vivo inhibition of KRAS activation in male C57BL/6 mouse allografted with mouse Lewis lung carcinoma cell line assessed as decrease in RAS level at 10 mg/kg, po; assay type: functional, organism-based

Q: Which inhibition [1] does the source give for `O=C(CCc1c[nH]c2ccccc12)Nc1cc(C(F)(F)F)cc(C(F)(F)F)c1` here?
A: Its inhibition is “Active”.

Q: And the IC50 [2]?
A: Its IC50 is 1970 nM.

Q: What about the IC50 [3] of the same molecule?
A: The IC50 was 19 µM.

Q: What about the Activity [4] of the same molecule?
A: Its Activity is “Active”.

Q: What about the Activity [5] of the same molecule?
A: Its Activity is “Active”.

Q: What about the inhibition [6] of the same molecule?
A: The inhibition was “Active”.

Q: What about the IC50 [7] of the same molecule?
A: The IC50 was 18 µM.

Q: What about the Activity [8] of the same molecule?
A: The Activity was “Active”.

Q: What about the inhibition [9] of the same molecule?
A: The inhibition was “Active”.
